ChEMBL document CHEMBL4373680, “Small antibacterial molecules highly active against drug-resistant Staphylococcus aureus” (Medchemcomm, 2019)
In brackets after ≈: the same amount, converted by molar mass. Activity calls are given as the source filed them. The calls are words filed in the database; no cut-off is given here.

How the values were obtained:
Klebsiella pneumoniae = assay: Antibacterial activity against Klebsiella pneumoniae ATCC 700603 after 24 hrs by tecan plate reader analysis; type: functional
Outline: (§1)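 Broth microdilution MIC. Glycerol stocks grown on MacConkey agar 24 h at 37 °C, then a single colony in nutrient broth 6 h to mid-log (~10⁸ CFU/mL). Cells diluted to 10⁵ CFU/mL in Mueller Hinton broth and added to two-fold compound dilutions. Incubated 24 h at 37 °C, OD600 read. Triplicate wells, experiment run twice.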

Staphylococcus aureus [1] = assay: Antibacterial activity against methicillin-resistant Staphylococcus aureus ATCC 33591 after 24 hrs by tecan plate reader analysis; type: functional; conditions: ATCC 33591, 24 h
Outline: (§2)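 Colony grown 24 h on NB agar at 37 °C, then 6 h in nutrient broth to mid-log (10⁸ CFU/mL by drop plating), diluted to 10⁵ CFU/mL in Mueller Hinton broth; added 9:1 to two-fold serial compound dilutions in MHB. Incubated 24 h, 37 °C; OD600 read. Triplicate per concentration, experiment run twice; MIC taken from the range of triplicate OD values.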

Acinetobacter baumannii = assay: Antibacterial activity against Acinetobacter baumannii MTCC 1425 after 24 hrs by tecan plate reader analysis; type: functional; outline: as §1
[2] = Hemolytic activity in human erythrocytes after 1 hr; type: ADME, cell-based, Erythrocyte
Outline: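 Heparinized donor blood. Erythrocytes washed three times in PBS and resuspended to 5 vol%, then mixed 3:1 with compound serially diluted in water. Incubated 1 h at 37 °C and centrifuged. Supernatant A540 read; % hemolysis relative to water and 0.1 vol% Triton-X controls.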

Pseudomonas aeruginosa = assay: Antibacterial activity against Pseudomonas aeruginosa MTCC 424 after 24 hrs by tecan plate reader analysis; type: functional; outline: as §1
Escherichia coli = assay: Antibacterial activity against Escherichia coli MTCC 443 after 24 hrs by tecan plate reader analysis; type: functional; outline: as §1
Staphylococcus aureus [3] = assay: Antibacterial activity against methicillin-resistant Staphylococcus aureus R3545 clinical isolate after 24 hrs by tecan plate reader analysis; type: functional; conditions: R3545, 24 h; outline: as §2
Staphylococcus aureus [4] = assay: Antibacterial activity against methicillin-resistant Staphylococcus aureus R3890 clinical isolate after 24 hrs by tecan plate reader analysis; type: functional; conditions: R3890, 24 h; outline: as §2
Staphylococcus aureus [5] = assay: Antibacterial activity against methicillin-resistant Staphylococcus aureus R3889 clinical isolate after 24 hrs by tecan plate reader analysis; type: functional; conditions: R3889, 24 h; outline: as §2
[6] = Selectivity index, ratio of HC50 for human erythrocytes to MIC for Escherichia coli MTCC 443; type: toxicity; conditions: read-out: Selectivity Index
Staphylococcus aureus [7] = assay: Antibiofilm activity against Staphylococcus aureus R3545 assessed as reduction in biofilm biomass at 32 ug/ml incubated for 24 hrs followed by plating on agar plate for 24 hrs by crystal violet staining assay relative to control; type: functional; conditions: R3545, 24 h
Outline: (§3)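 Biofilms grown 24 h static at 37 °C on coverslips (10⁵ CFU/mL in nutrient broth, 1% glucose, 1% NaCl) and treated 24 h, then PBS-washed, air-dried 10–15 min, stained with 0.1% w/v crystal violet 5–10 min, washed, dye recovered in 95% ethanol; OD 522 nm read. Run twice, mean with standard deviation.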

Staphylococcus aureus [8] = assay: Bactericidal activity against metabolically inactive stationary phase methicillin-resistant Staphylococcus aureus ATCC 33591 assessed as reduction in bacterial colony formation at 32 ug/ml incubated for 6 hrs followed by plating on agar plate for 24 hrs by visual counting analysis; type: functional, organism-based
Staphylococcus aureus [9] = assay: Antibiofilm activity against Staphylococcus aureus ATCC 33591 assessed as reduction in biofilm biomass at 32 ug/ml incubated for 24 hrs followed by plating on agar plate for 24 hrs by crystal violet staining assay relative to control; type: functional; conditions: ATCC 33591, 24 h; outline: as §3
Staphylococcus aureus [10] = assay: Bactericidal activity against metabolically inactive stationary phase methicillin-resistant Staphylococcus aureus R3545 assessed as reduction in bacterial colony formation at 32 ug/ml incubated for 6 hrs followed by plating on agar plate for 24 hrs by visual counting analysis; type: functional, organism-based
Staphylococcus aureus [11] = assay: Antibacterial activity against vancomycin-resistant Staphylococcus aureus clinical isolate 1 after 24 hrs by tecan plate reader analysis; type: functional; conditions: clinical isolate 1, 24 h; outline: as §2
Staphylococcus aureus [12] = assay: Antibacterial activity against vancomycin-resistant Staphylococcus aureus clinical isolate 4 after 24 hrs by tecan plate reader analysis; type: functional; conditions: clinical isolate 4, 24 h; outline: as §2
[13] = Klebsiella pneumoniae, 700603, 24 h

Compound	MIC (Klebsiella pneumoniae; [13]) [µg/mL]	MIC (Staphylococcus aureus [1]) [µg/mL]	MIC (Acinetobacter baumannii; MTCC 1425, 24 h) [µg/mL]	HC50 at 1 h [2] [µg/mL]	MIC (Pseudomonas aeruginosa; MTCC 424, 24 h) [µg/mL]	MIC (Escherichia coli; MTCC 443, 24 h) [µg/mL]	further results
CCCCCCCCNC(=O)C[N+](C)(CCO)CCCCCCCC[N+](C)(CCO)CC(=O)NCCCCCCCC.[Br-].[Br-] (centres undefined)	8	0.5 to 1	8	61	16	1 to 2	–
CCCCCCCCCCNC(=O)C[N+](C)(CCO)CCC[N+](C)(CCO)CC(=O)NCCCCCCCCCC.[Br-].[Br-] (centres undefined)	4	1	2	34	2	1	–
CCCCCCCCNC(=O)C[N+](C)(CCO)CCCCCCCCCC[N+](C)(CCO)CC(=O)NCCCCCCCC.[Br-].[Br-] (centres undefined)	4	0.25 to 0.5	4	28	4	0.5	–
COc1cccc(OC)c1C(=O)N[C@@H]1C(=O)N2[C@@H]1SC(C)(C)[C@@H]2C(=O)O [METHICILLIN]	–	> 32	–	–	–	–	MIC (Staphylococcus aureus [3]): 16 to 32 µg/mL (≈ 42.1 to 84.1 µM); MIC (Staphylococcus aureus [4]): > 32 µg/mL; MIC (Staphylococcus aureus [5]): 16 to 32 µg/mL (≈ 42.1 to 84.1 µM)
CCCCCCNC(=O)C[N+](C)(CCO)CCCCCCCCCC[N+](C)(CCO)CC(=O)NCCCCCC.O=C([O-])C(F)(F)F.O=C([O-])C(F)(F)F (centres undefined)	> 256	8	256	> 1020	256	8	selectivity ratio [6]: 125
CCCCCCCCCCCCNC(=O)C[N+](C)(CCO)CCCCCCCC[N+](C)(CCO)CC(=O)NCCCCCCCCCCCC.[Br-].[Br-] (centres undefined)	64	2	4	29	64 to 128	32	–
COLISTIN	–	–	–	–	–	–	MIC (Klebsiella pneumoniae): 1 µg/mL; MIC (Acinetobacter baumannii): 0.5 µg/mL; MIC (Pseudomonas aeruginosa): 1 µg/mL; MIC (Escherichia coli): 1 µg/mL
CCCCCCCCCCNC(=O)C[N+](C)(CCO)CCCCCC[N+](C)(CCO)CC(=O)NCCCCCCCCCC.[Br-].[Br-] (centres undefined)	2 to 4	0.5	2	31	4	1	–
CCCCCCCCNC(=O)C[N+](C)(CCO)CCCCCCCCCCCC[N+](C)(CCO)CC(=O)NCCCCCCCC.[Br-].[Br-] (centres undefined)	2	0.25	2	12	4	0.5 to 1	–
CCCCCCNC(=O)C[N+](C)(CCO)CCCCCC[N+](C)(CCO)CC(=O)NCCCCCC.O=C([O-])C(F)(F)F.O=C([O-])C(F)(F)F (centres undefined)	> 256	256	> 256	> 1020	> 256	> 256	–
CCCCCCCCCCNC(=O)C[N+](C)(CCO)CCCCCCCCCCCC[N+](C)(CCO)CC(=O)NCCCCCCCCCC.[Br-].[Br-] (centres undefined)	16	2	2	16	32	4	–
CCCCCCCCCCCCNC(=O)C[N+](C)(CCO)CCCCCCCCCC[N+](C)(CCO)CC(=O)NCCCCCCCCCCCC.[Br-].[Br-] (centres undefined)	64 to 128	4	8	32	64 to 128	32	–
CCCCCCCCCCCCNC(=O)C[N+](C)(CCO)CCCCCCCCCCCC[N+](C)(CCO)CC(=O)NCCCCCCCCCCCC.[Br-].[Br-] (centres undefined)	128 to 256	2 to 4	32	22	64	32	–
CCCCCCCCNC(=O)C[N+](C)(CCO)CCC[N+](C)(CCO)CC(=O)NCCCCCCCC.[Br-].[Br-] (centres undefined)	32	2	32	178	8	16	–
CCCCCCNC(=O)C[N+](C)(CCO)CCC[N+](C)(CCO)CC(=O)NCCCCCC.O=C([O-])C(F)(F)F.O=C([O-])C(F)(F)F (centres undefined)	> 256	256	> 256	> 1020	> 256	> 256	–
CCCCCCCCCCNC(=O)C[N+](C)(CCO)CCCCCCCC[N+](C)(CCO)CC(=O)NCCCCCCCCCC.[Br-].[Br-] (centres undefined)	2	0.5	1	25	4	1	–
CCCCCCCCCCCCNC(=O)C[N+](C)(CCO)CCCCCC[N+](C)(CCO)CC(=O)NCCCCCCCCCCCC.[Br-].[Br-] (centres undefined)	128	1 to 2	4	31	128 to 256	8	–
CCCCCCCCCCCCNC(=O)C[N+](C)(CCO)CCC[N+](C)(CCO)CC(=O)NCCCCCCCCCCCC.[Br-].[Br-] (centres undefined)	128 to 256	2	8	37	64 to 128	16	–
CCCCCCNC(=O)C[N+](C)(CCO)CCCCCCCC[N+](C)(CCO)CC(=O)NCCCCCC.O=C([O-])C(F)(F)F.O=C([O-])C(F)(F)F (centres undefined)	> 256	128	> 256	> 1020	> 256	256	–
CN[C@H](CC(C)C)C(=O)N[C@H]1C(=O)N[C@@H](CC(N)=O)C(=O)N[C@H]2C(=O)N[C@H]3C(=O)N[C@H](C(=O)N[C@H](C(=O)O)c4cc(O)cc(O)c4-c4cc3ccc4O)[C@H](O)c3ccc(c(Cl)c3)Oc3cc2cc(c3O[C@@H]2O[C@H](CO)[C@@H](O)[C@H](O)[C@H]2O[C@H]2C[C@](C)(N)[C@H](O)[C@H](C)O2)Oc2ccc(cc2Cl)[C@H]1O [VANCOMYCIN]	–	0.5 to 1 (≈ 0.345 to 0.69 µM)	–	–	–	–	inhibition at 32 µg/mL (Staphylococcus aureus [7]): 10%; Activity (Staphylococcus aureus [8]): inactive; inhibition at 32 µg/mL (Staphylococcus aureus [9]): 10%; Activity (Staphylococcus aureus [10]): inactive; MIC (Staphylococcus aureus [11]): 512 µg/mL (≈ 353 µM); MIC (Staphylococcus aureus [12]): 512 µg/mL (≈ 353 µM)
CCCCCCCCCCNC(=O)C[N+](C)(CCO)CCCCCCCCCC[N+](C)(CCO)CC(=O)NCCCCCCCCCC.[Br-].[Br-] (centres undefined)	4	0.5	1	18	8	2	–
